Test results reported in ChEMBL document CHEMBL4406880, “Design, synthesis, and bioactivity of dihydropyrimidine derivatives as kinesin spindle protein inhibitors” (Bioorg Med Chem, 2019).

Assays:
Format in all cases: functional
[1] = test system: OVCAR-3; test: Growth inhibition of human OVCAR3 cells assessed as growth percentage at 10 uM incubated for 48 hrs by sulforhodamine B assay relative to control; conditions: OVCAR-3, 48 h, read-out: Activity
Outline: (§1)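 NCI-60 one-dose screen. Cells in RPMI 1640 with 5% FBS and 2 mM L-glutamine, seeded at 5,000–40,000 cells/well according to doubling time, and preincubated overnight at 37 °C, 5% CO2. A time-zero plate was TCA-fixed at drug addition. Compound from DMSO stock, final 10 µM, 48 h; DMSO vehicle controls. Fixation with TCA, 10% final (16% for suspension cells). SRB stain, Tris solubilization, A515. Result given as % growth versus untreated cells.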

[2] = test system: UO-31; test: Growth inhibition of human UO31 cells assessed as growth percentage at 10 uM incubated for 48 hrs by sulforhodamine B assay relative to control; conditions: UO-31, 48 h, read-out: Activity
Outline: (§2)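 NCI-60 single-dose screen. Cells were grown in RPMI 1640 with 5% FBS and 2 mM L-glutamine and plated at 5,000–40,000 cells/well. After an overnight preincubation at 37 °C in 5% CO2, compound was added at a final 10 µM from a DMSO stock, with DMSO/PBS controls. After 48 h, cells were TCA-fixed and stained with 0.4% SRB, and absorbance was read at 515 nm. Growth is given as a percentage of untreated control.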

[3] = test system: NCI/ADR-RES; test: Growth inhibition of human NCI/ADR-RES cells assessed as growth percentage at 10 uM incubated for 48 hrs by sulforhodamine B assay relative to control; conditions: read-out: Activity; outline: as §1
[4] = test system: SF-295; test: Growth inhibition of human SF295 cells assessed as growth percentage at 10 uM incubated for 48 hrs by sulforhodamine B assay relative to control; conditions: SF-295, 48 h, read-out: Activity; outline: as §2
[5] = test system: NCI-H460; test: Growth inhibition of human NCI-H460 cells assessed as growth percentage at 10 uM incubated for 48 hrs by sulforhodamine B assay relative to control; conditions: NCI-H460, 48 h, read-out: Activity; outline: as §1
[6] = test system: HL-60(TB); test: Growth inhibition of human HL-60(TB) cells assessed as growth percentage at 10 uM incubated for 48 hrs by sulforhodamine B assay relative to control; conditions: HL-60, 48 h, read-out: Activity
Outline: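 NCI-60 single-dose screen. Cells in RPMI 1640 with 5% FBS and 2 mM L-glutamine are plated at 5,000–40,000 cells/well and preincubated overnight at 37 °C, 5% CO2. Compound is added from a DMSO stock at 10 µM final for 48 h. Cells are TCA-fixed (suspension cells 16% final) and stained with SRB. Absorbance is read at 515 nm, and percentage growth is calculated against untreated controls with a time-zero plate.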

[7] = test system: SK-MEL-28; test: Growth inhibition of human SK-MEL-28 cells assessed as growth percentage at 10 uM incubated for 48 hrs by sulforhodamine B assay relative to control; conditions: SK-MEL-28, 48 h, read-out: Activity; outline: as §2
[8] = test system: NCI-H322M; test: Growth inhibition of human NCI-H322M cells assessed as growth percentage at 10 uM incubated for 48 hrs by sulforhodamine B assay relative to control; conditions: read-out: Activity; outline: as §1
[9] = test system: HCC 2998; test: Growth inhibition of human HCC2998 cells assessed as growth percentage at 10 uM incubated for 48 hrs by sulforhodamine B assay relative to control; conditions: HCC 2998, 48 h, read-out: Activity
Outline: (§3)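 NCI-60 one-dose screen: cells in RPMI 1640 with 5% FBS and 2 mM L-glutamine, plated at 5,000–40,000 cells/well and preincubated 24 h at 37 °C, 5% CO2. Compound is added from a DMSO stock to a final 10 µM and incubated 48 h. Cells are TCA-fixed and stained with sulforhodamine B, read at 515 nm. Output is % growth versus untreated control, with a time-zero plate.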

[10] = test system: OVCAR-4; test: Growth inhibition of human OVCAR4 cells assessed as growth percentage at 10 uM incubated for 48 hrs by sulforhodamine B assay relative to control; conditions: OVCAR-4, 48 h, read-out: Activity; outline: as §1
[11] = test system: ACHN; test: Growth inhibition of human ACHN cells assessed as growth percentage at 10 uM incubated for 48 hrs by sulforhodamine B assay relative to control; conditions: read-out: Activity; outline: as §3
[12] = test system: M14; test: Growth inhibition of human M14 cells assessed as growth percentage at 10 uM incubated for 48 hrs by sulforhodamine B assay relative to control; conditions: M14, 48 h, read-out: Activity; outline: as §1
[13] = test system: K562; test: Growth inhibition of human K562 cells assessed as growth percentage at 10 uM incubated for 48 hrs by sulforhodamine B assay relative to control; conditions: K562, 48 h, read-out: Activity; outline: as §1
[14] = test system: SF-539; test: Growth inhibition of human SF539 cells assessed as growth percentage at 10 uM incubated for 48 hrs by sulforhodamine B assay relative to control; conditions: SF-539, 48 h, read-out: Activity; outline: as §2
[15] = test system: UACC-62; test: Growth inhibition of human UACC62 cells assessed as growth percentage at 10 uM incubated for 48 hrs by sulforhodamine B assay relative to control; conditions: UACC-62, 48 h, read-out: Activity; outline: as §2
[16] = test system: UACC-257; test: Growth inhibition of human UACC257 cells assessed as growth percentage at 10 uM incubated for 48 hrs by sulforhodamine B assay relative to control; conditions: UACC-257, 48 h, read-out: Activity; outline: as §2
[17] = test system: NCI-H23; test: Growth inhibition of human NCI-H23 cells assessed as growth percentage at 10 uM incubated for 48 hrs by sulforhodamine B assay relative to control; conditions: NCI-H23, 48 h, read-out: Activity; outline: as §1
[18] = test system: PC-3; test: Growth inhibition of human PC3 cells assessed as growth percentage at 10 uM incubated for 48 hrs by sulforhodamine B assay relative to control; conditions: PC-3, 48 h, read-out: Activity; outline: as §2
[19] = test system: 786-0; test: Growth inhibition of human 786-0 cells assessed as growth percentage at 10 uM incubated for 48 hrs by sulforhodamine B assay relative to control; conditions: 786-0, 48 h, read-out: Activity; outline: as §3
[20] = test system: IGROV-1; test: Growth inhibition of human IGROV1 cells assessed as growth percentage at 10 uM incubated for 48 hrs by sulforhodamine B assay relative to control; conditions: IGROV-1, 48 h, read-out: Activity; outline: as §1
[21] = test system: RXF 393; test: Growth inhibition of human RXF393 cells assessed as growth percentage at 10 uM incubated for 48 hrs by sulforhodamine B assay relative to control; conditions: RXF 393, 48 h, read-out: Activity; outline: as §2
[22] = test system: U-251; test: Growth inhibition of human U251 cells assessed as growth percentage at 10 uM incubated for 48 hrs by sulforhodamine B assay relative to control; conditions: U-251, 48 h, read-out: Activity; outline: as §2
[23] = test system: CAKI-1; test: Growth inhibition of human Caki1 cells assessed as growth percentage at 10 uM incubated for 48 hrs by sulforhodamine B assay relative to control; conditions: CAKI-1, 48 h, read-out: Activity; outline: as §3
[24] = test system: SR; test: Growth inhibition of human SR cells assessed as growth percentage at 10 uM incubated for 48 hrs by sulforhodamine B assay relative to control; conditions: read-out: Activity; outline: as §2

Row | Structure (SMILES) | growth at 10 µM [1] [%] | growth at 10 µM [2] [%] | growth at 10 µM [3] [%] | growth at 10 µM [4] [%] | growth at 10 µM [5] [%] | growth at 10 µM [6] [%] | growth at 10 µM [7] [%] | growth at 10 µM [8] [%] | growth at 10 µM [9] [%] | growth at 10 µM [10] [%] | growth at 10 µM [11] [%] | growth at 10 µM [12] [%] | growth at 10 µM [13] [%] | growth at 10 µM [14] [%] | growth at 10 µM [15] [%] | growth at 10 µM [16] [%] | growth at 10 µM [17] [%] | growth at 10 µM [18] [%] | growth at 10 µM [19] [%] | growth at 10 µM [20] [%] | also measured
1 | CC(=O)C1=C(C)NC(=O)NC1c1ccc2c(c1)OCO2 (racemic) | 115 | 83.4 | 106 | 106 | 114 | 98.6 | 115 | 104 | 107 | 108 | 108 | 104 | 104 | 102 | 98.9 | 107 | 101 | 99 | 105 | 103 | growth at 10 µM [21]: 95.2%; growth at 10 µM [22]: 100%; growth at 10 µM [23]: 91.4%; growth at 10 µM [24]: 108%
2 | O=C1C2=C(NC(=S)NC2c2ccc3c(c2)OCO3)c2ccccc21 (racemic) | 113 | 77 | 103 | 102 | 111 | 99.7 | 123 | 106 | 106 | 102 | 106 | 110 | 103 | 105 | 99.7 | 102 | 98.5 | 96.3 | 108 | 104 | growth at 10 µM [21]: 107%; growth at 10 µM [22]: 97.8%; growth at 10 µM [23]: 87.4%; growth at 10 µM [24]: 107%
3 | CC(=O)N1C(=S)NC(C)=C(C(=O)OCC(C)C)C1c1ccc2c(c1)OCO2 (racemic) | 96.8 | 91.8 | 97 | 101 | 105 | 98.5 | 105 | 102 | 110 | 79.6 | 105 | 96.4 | 78.2 | 101 | 85.7 | 99.5 | 97.1 | 81.2 | 95.1 | 112 | growth at 10 µM [21]: 106%; growth at 10 µM [22]: 87.5%; growth at 10 µM [23]: 96.2%; growth at 10 µM [24]: 80%
4 | CC1=C(C(=O)c2ccccc2)C(c2ccc3c(c2)OCO3)NC(=O)N1 (racemic) | 106 | 80.6 | 103 | 101 | 114 | 105 | 117 | 99.5 | 111 | 99.9 | 108 | 99.8 | 92.7 | 99.7 | 94.3 | 98 | 107 | 103 | 99.5 | 90.6 | growth at 10 µM [21]: 109%; growth at 10 µM [22]: 96.5%; growth at 10 µM [23]: 91.1%; growth at 10 µM [24]: 101%
5 | O=C1NC2=C(C(=O)c3ccccc32)C(c2ccc3c(c2)OCO3)N1 (racemic) | 115 | 85.4 | 109 | 103 | 113 | 98.9 | 114 | 111 | 107 | 116 | 104 | 110 | 104 | 94.7 | 101 | 100 | 104 | 101 | 106 | 104 | growth at 10 µM [21]: 98.8%; growth at 10 µM [22]: 100%; growth at 10 µM [23]: 90.9%; growth at 10 µM [24]: 110%
6 | CC1(C)CC(=O)C2=C(C1)NC(=O)NC2c1ccc2c(c1)OCO2 (racemic) | 115 | 84.6 | 104 | 112 | 117 | 97.6 | 111 | 105 | 109 | 102 | 109 | 102 | 108 | 106 | 107 | 102 | 104 | 99.4 | 105 | 97.9 | growth at 10 µM [21]: 118%; growth at 10 µM [22]: 103%; growth at 10 µM [23]: 93.9%; growth at 10 µM [24]: 118%
7 | CC(=O)C1=C(C)Nc2nc3ccccc3n2C1c1ccc2c(c1)OCO2 (racemic) | 105 | 89.3 | 102 | 103 | 112 | 98.4 | 107 | 98.1 | 111 | 102 | 110 | 105 | 82.9 | 99.7 | 94.4 | 111 | 106 | 92.8 | 100 | 106 | growth at 10 µM [21]: 108%; growth at 10 µM [22]: 95.7%; growth at 10 µM [23]: 88.3%; growth at 10 µM [24]: 73.8%
